Converted amounts (≈) assume the structure as drawn.
Legend:
Streptococcus pneumoniae [1] = test: Antibacterial activity against wild type Streptococcus pneumoniae R6 by standardized agar doubling dilution method in presence of 50 uM sodium orthovanadate efflux pump inhibitor; format: functional
Procedure, shortened: (§1)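 MIC by agar doubling dilution following BSAC guidelines. Strains grown in brain heart infusion broth 24 h at 37°C in 5% CO2. Where an efflux pump inhibitor applies, MIC redetermined with reserpine at 20 μg/ml or sodium orthovanadate at 50 μM. Synergy taken as a fall in MIC of ≥2 dilutions with inhibitor present. Dye resistance defined relative to R6 (both dyes ≥2 dilutions higher).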

Streptococcus pneumoniae [2] = test: Antibacterial activity against wild-type Streptococcus pneumoniae R6 by standardized agar doubling dilution method in presence of 50 uM sodium orthovanadate efflux pump inhibitor
Streptococcus pneumoniae [3] = test: Antibacterial activity against fluoroquinolone, dye-resistant Streptococcus pneumoniae M45 overexpressing patA, patB by standardized agar doubling dilution method; format: functional; procedure, shortened: as §1
Streptococcus pneumoniae [4] = test: Antibacterial activity against fluoroquinolone, dye-susceptible Streptococcus pneumoniae M295 S overexpressing patA, patB by standardized agar doubling dilution method in presence of 50 uM sodium orthovanadate efflux pump inhibitor; format: functional
Procedure, shortened: (§2)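 MIC by agar doubling dilution per BSAC guidelines; strains pregrown in brain heart infusion broth 24 h, 37°C, 5% CO2. MICs measured alone and with efflux pump inhibitors reserpine (20 μg/ml) or sodium orthovanadate (50 μM); synergy defined as ≥2-dilution MIC reduction in presence of inhibitor.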

Streptococcus pneumoniae [5] = test: Antibacterial activity against fluoroquinolone, dye-resistant Streptococcus pneumoniae by standardized agar doubling dilution method; format: functional; procedure, shortened: as §1
Streptococcus pneumoniae [6] = test: Antibacterial activity against Streptococcus pneumoniae M302 overexpressing patA, patB and inactivated patA with single mutation by standardized agar doubling dilution method; format: functional
Procedure, shortened: (§3)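 MICs determined by BSAC standardized agar doubling dilution. Strains were grown in brain heart infusion broth for 24 h at 37°C in 5% CO2. Inhibitor arms had reserpine at 20 μg/ml or sodium orthovanadate at 50 μM in the agar. Mutants were made by transforming magellan2 insertion amplimers into clinical isolates and selecting on spectinomycin 100 mg/liter, with a no-DNA spontaneous-mutation control.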

Streptococcus pneumoniae [7] = test: Antibacterial activity against Streptococcus pneumoniae M314 overexpressing patA, patB and inactivated patA with single mutation by standardized agar doubling dilution method; format: functional; procedure, shortened: as §3
Streptococcus pneumoniae [8] = test: Antibacterial activity against Streptococcus pneumoniae M315 overexpressing patA, patB and inactivated patA with single mutation by standardized agar doubling dilution method; format: functional; procedure, shortened: as §3
Streptococcus pneumoniae [9] = test: Antibacterial activity against Streptococcus pneumoniae M315 overexpressing patA, patB and inactivated patA with single mutation by standardized agar doubling dilution method in presence of 50 uM sodium orthovanadate efflux pump inhibitor; format: functional
Procedure, shortened: (§4)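 MICs were determined by BSAC agar doubling dilution in the presence of sodium orthovanadate at 50 μM. Cultures were grown in BHI broth for 24 h at 37°C in 5% CO2, with R6 as control. Synergy was defined as an MIC reduction of ≥2 dilutions with the inhibitor present.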

Streptococcus pneumoniae [10] = test: Antibacterial activity against Streptococcus pneumoniae M55B overexpressing patA, patB and inactivated patB with single mutation by standardized agar doubling dilution method in presence of 20 ug/ml reserpine efflux pump inhibitor; format: functional
Procedure, shortened: (§5)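 MICs were determined by BSAC agar doubling dilution in the presence of reserpine at 20 μg/ml. Strains were grown in BHI broth for 24 h at 37°C in 5% CO2, with R6 as control. Synergy was defined as an MIC drop of ≥2 dilutions with the inhibitor.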

Streptococcus pneumoniae [11] = test: Antibacterial activity against Streptococcus pneumoniae M87B overexpressing patA, patB and inactivated patB with single mutation by standardized agar doubling dilution method in presence of 20 ug/ml reserpine efflux pump inhibitor; format: functional; procedure, shortened: as §5
Streptococcus pneumoniae [12] = test: Antibacterial activity against Streptococcus pneumoniae M308 overexpressing patA, patB and inactivated patB with single mutation by standardized agar doubling dilution method in presence of 20 ug/ml reserpine efflux pump inhibitor; format: functional; procedure, shortened: as §3
Streptococcus pneumoniae [13] = test: Antibacterial activity against fluoroquinolone, dye-resistant Streptococcus pneumoniae M87 overexpressing patA, patB by standardized agar doubling dilution method; format: functional; procedure, shortened: as §1
Streptococcus pneumoniae [14] = test: Antibacterial activity against fluoroquinolone, dye-susceptible Streptococcus pneumoniae by standardized agar doubling dilution method in presence of 50 uM sodium orthovanadate efflux pump inhibitor; format: functional; procedure, shortened: as §1
Streptococcus pneumoniae [15] = test: Antibacterial activity against Streptococcus pneumoniae M46B overexpressing patA, patB and inactivated patB with single mutation by standardized agar doubling dilution method; format: functional
Procedure, shortened: (§6)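 MICs were determined by agar doubling dilution following BSAC guidelines, with no efflux inhibitor. Strains were grown in brain heart infusion broth for 24 h at 37°C in 5% CO2. Species identity was confirmed by Gram stain, optochin sensitivity and capsule test. Control strain R6 was tested alongside.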

Streptococcus pneumoniae [16] = test: Antibacterial activity against fluoroquinolone, dye-resistant Streptococcus pneumoniae by standardized agar doubling dilution method in presence of 50 uM sodium orthovanadate efflux pump inhibitor; format: functional; procedure, shortened: as §1
Streptococcus pneumoniae [17] = test: Antibacterial activity against Streptococcus pneumoniae M316 overexpressing patA, patB and inactivated patA with single mutation by standardized agar doubling dilution method in presence of 50 uM sodium orthovanadate efflux pump inhibitor; format: functional; procedure, shortened: as §4
Streptococcus pneumoniae [18] = test: Antibacterial activity against Streptococcus pneumoniae M302 overexpressing patA, patB and inactivated patA with single mutation by standardized agar doubling dilution method in presence of 20 ug/ml reserpine efflux pump inhibitor; format: functional; procedure, shortened: as §3
Streptococcus pneumoniae [19] = test: Antibacterial activity against Streptococcus pneumoniae M311B overexpressing patA, patB and inactivated patB with single mutation by standardized agar doubling dilution method; format: functional; procedure, shortened: as §3
Streptococcus pneumoniae [20] = test: Antibacterial activity against Streptococcus pneumoniae M45B overexpressing patA, patB and inactivated patB with single mutation by standardized agar doubling dilution method in presence of 50 uM sodium orthovanadate efflux pump inhibitor; format: functional; procedure, shortened: as §4
Streptococcus pneumoniae [21] = test: Antibacterial activity against Streptococcus pneumoniae M45B overexpressing patA, patB and inactivated patB with single mutation by standardized agar doubling dilution method in presence of 20 ug/ml reserpine efflux pump inhibitor; format: functional; procedure, shortened: as §5
Streptococcus pneumoniae [22] = test: Antibacterial activity against Streptococcus pneumoniae M303 overexpressing patA, patB and inactivated patA with single mutation by standardized agar doubling dilution method; format: functional; procedure, shortened: as §3
Streptococcus pneumoniae [23] = test: Antibacterial activity against Streptococcus pneumoniae M306 overexpressing patA, patB and inactivated patB with single mutation by standardized agar doubling dilution method in presence of 20 ug/ml reserpine efflux pump inhibitor; format: functional; procedure, shortened: as §3
Streptococcus pneumoniae [24] = test: Antibacterial activity against Streptococcus pneumoniae M308 overexpressing patA, patB and inactivated patB with single mutation by standardized agar doubling dilution method; format: functional; procedure, shortened: as §3
Streptococcus pneumoniae [25] = test: Antibacterial activity against dye-resistant Streptococcus pneumoniae M46 DR overexpressing patA, patB by standardized agar doubling dilution method; format: functional; procedure, shortened: as §6
Streptococcus pneumoniae [26] = test: Antibacterial activity against Streptococcus pneumoniae M302 overexpressing patA, patB and inactivated patA with single mutation by standardized agar doubling dilution method in presence of 50 uM sodium orthovanadate efflux pump inhibitor; format: functional; procedure, shortened: as §3
Streptococcus pneumoniae [27] = test: Antibacterial activity against Streptococcus pneumoniae M304 overexpressing patA, patB and inactivated patA with single mutation by standardized agar doubling dilution method in presence of 20 ug/ml reserpine efflux pump inhibitor; format: functional; procedure, shortened: as §3
Streptococcus pneumoniae [28] = test: Antibacterial activity against wild type Streptococcus pneumoniae M4 NCTC 7465 type 1 by standardized agar doubling dilution method in presence of 50 uM sodium orthovanadate efflux pump inhibitor; format: functional
Streptococcus pneumoniae [29] = test: Antibacterial activity against fluoroquinolone-resistant Streptococcus pneumoniae M100 FQ-R overexpressing patA, patB by standardized agar doubling dilution method in presence of 20 ug/ml reserpine efflux pump inhibitor; format: functional; procedure, shortened: as §2

| SMILES | MIC (Streptococcus pneumoniae [1]) [µg/mL] | MIC (Streptococcus pneumoniae [2]) [µg/mL] | MIC (Streptococcus pneumoniae [3]) [µg/mL] | MIC (Streptococcus pneumoniae [4]) [µg/mL] | MIC90 (Streptococcus pneumoniae [5]) [µg/mL] | MIC (Streptococcus pneumoniae [6]) [µg/mL] | MIC (Streptococcus pneumoniae [7]) [µg/mL] | MIC (Streptococcus pneumoniae [8]) [µg/mL] | MIC (Streptococcus pneumoniae [9]) [µg/mL] | MIC (Streptococcus pneumoniae [10]) [µg/mL] | MIC (Streptococcus pneumoniae [11]) [µg/mL] | MIC (Streptococcus pneumoniae [12]) [µg/mL] | MIC (Streptococcus pneumoniae [13]) [µg/mL] | MIC90 (Streptococcus pneumoniae [14]) [µg/mL] | MIC (Streptococcus pneumoniae [15]) [µg/mL] | MIC90 (Streptococcus pneumoniae [16]) [µg/mL] | MIC (Streptococcus pneumoniae [17]) [µg/mL] | MIC (Streptococcus pneumoniae [18]) [µg/mL] | MIC (Streptococcus pneumoniae [19]) [µg/mL] | MIC (Streptococcus pneumoniae [20]) [µg/mL] | also measured |
| --- | --- | --- | --- | --- | --- | --- | --- | --- | --- | --- | --- | --- | --- | --- | --- | --- | --- | --- | --- | --- | --- |
| O=C(O)c1cn(C2CC2)c2cc(N3CCNCC3)c(F)cc2c1=O [CIPROFLOXACIN] | 0.1 | 0.25 | 4 (≈ 12.1 µM) | 0.25 | 16 (≈ 48.3 µM) | 4 (≈ 12.1 µM) | 8 (≈ 24.1 µM) | 2 (≈ 6.04 µM) | 0.12 | 2 | 8 | 1 | 32 (≈ 96.6 µM) | 0.5 | 0.12 (≈ 0.362 µM) | 8 | 8 | 4 | 8 (≈ 24.1 µM) | 1 | MIC (Streptococcus pneumoniae [21]): 1 µg/mL; MIC (Streptococcus pneumoniae [22]): 2 µg/mL (≈ 6.04 µM); MIC (Streptococcus pneumoniae [23]): 4 µg/mL; MIC (Streptococcus pneumoniae [24]): 2 µg/mL (≈ 6.04 µM); MIC (Streptococcus pneumoniae [25]): 0.25 µg/mL (≈ 0.754 µM); MIC (Streptococcus pneumoniae [26]): 4 µg/mL; MIC (Streptococcus pneumoniae [27]): 1 µg/mL; MIC (Streptococcus pneumoniae [28]): 1 µg/mL; MIC (Streptococcus pneumoniae [29]): 2 µg/mL |
| CC[n+]1c(-c2ccccc2)c2cc(N)ccc2c2ccc(N)cc21.[Br-] [HOMIDIUM BROMIDE] | 0.1 | 0.12 | 4 | 0.5 | 8 | 0.5 | 0.5 | 0.25 | 0.25 | 0.5 | 0.5 | 0.25 | 4 | 0.25 | 0.5 | 1 | 0.5 | 0.5 | 0.5 | 0.5 | MIC (Streptococcus pneumoniae [21]): 0.5 µg/mL; MIC (Streptococcus pneumoniae [22]): 1 µg/mL; MIC (Streptococcus pneumoniae [23]): 0.5 µg/mL; MIC (Streptococcus pneumoniae [24]): 0.25 µg/mL; MIC (Streptococcus pneumoniae [25]): 16 µg/mL; MIC (Streptococcus pneumoniae [26]): 0.5 µg/mL; MIC (Streptococcus pneumoniae [27]): 0.5 µg/mL; MIC (Streptococcus pneumoniae [28]): 0.3 µg/mL; MIC (Streptococcus pneumoniae [29]): 0.25 µg/mL |
